# Measurements taken from ChEMBL document CHEMBL2440016, “Targeting the human parasite Leishmania donovani: discovery of a new promising anti-infectious pharmacophore in 3-nitroimidazo[1,2-a]pyridine series” (Bioorg Med Chem, 2013).
# Columns and labels:
# [1] = Cytotoxicity against mouse J774.1 cells after 72 hrs by MTT assay; format: cell-based; settings: J774.1 cells
# Outline: (§1)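 Cells plated in RPMI with 10% FCS, L-glutamine and penicillin/streptomycin, 24 h at 37 °C, 6% CO2. Compound dilutions then added for 72 h. MTT 0.5 mg/mL in PBS for 2 h, formazan dissolved in DMSO, A570 with 630 nm reference. Viability taken as % of untreated control. Doxorubicin served as positive control. CC50 from the dose-response curve.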
# [2] = Cytotoxicity against human HepG2 cells after 72 hrs by MTT assay; format: cell-based; settings: HepG2 cells; outline: as §1
# [3] = tested on: Leishmania donovani; test: Antimicrobial activity against Leishmania donovani MHOM/IN/00/DEVI promastigotes after 72 hrs by MTT assay; format: functional, organism-based; settings: Leishmania donovani, MHOM/IN/00/DEVI, 72 h; read-out: IC50
# Outline: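 Log-phase promastigotes in Schneider's medium with 20% FCS, 2 mM L-glutamine and penicillin/streptomycin, at 10⁶ parasites/mL. Compound dilutions run in duplicate, final DMSO <0.5%, 72 h at 27 °C. MTT 0.5 mg/mL for 6 h at 27 °C, formazan dissolved in DMSO, A570.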
# [4] = Selectivity index, ratio of CC50 for human HepG2 cells to IC50 for Leishmania donovani MHOM/IN/00/DEVI; format: functional
# Outline: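 SI = HepG2 CC50 / L. donovani IC50.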
# [5] = Selectivity index, ratio of CC50 for mouse J774.1 cells to IC50 for Leishmania donovani MHOM/IN/00/DEVI; format: functional
Structure (SMILES),CC50 at 72 h [1] [µM],CC50 at 72 h [2] [µM],IC50 [3] [µM],Ratio CC50/IC50 [4],Ratio CC50/IC50 [5]
Cc1ccc(S(=O)(=O)Cc2nc3ccc(Cl)cn3c2[N+](=O)[O-])cc1,> 94,> 100,> 50,,
Cc1nc2ccccn2c1[N+](=O)[O-],> 100,> 100,> 50,,
O=S(=O)(Cc1cn2ccccc2n1)c1ccccc1,> 100,> 100,> 50,,
O=[N+]([O-])c1c(CS(=O)(=O)c2ccc(C(F)(F)F)cc2)nc2ccc(Br)cn12,> 25,31.7,> 50,<0.6,
O=[N+]([O-])c1c(CCl)nc2ccccn12,4.8,8.7,15.1,0.6,0.3
O=[N+]([O-])c1c(CSc2ccccc2)nc2ccc(Br)cn12,> 6,0.53,> 10,<0.05,
O=[N+]([O-])c1cnc2ccccn12,> 100,> 100,> 50,,
O=S(=O)(Cc1cn2cc(I)ccc2n1)c1ccc(Cl)cc1,44.2,39.1,> 50,<0.8,<0.8
O=S(=O)(Cc1cn2cc(Cl)ccc2n1)c1ccccc1,13.3,16.5,> 50,<0.3,<0.3
O=[N+]([O-])c1c(CS(=O)(=O)c2ccccc2)nc2ccc(Cl)cn12,> 100,> 100,18.2,>5.5,>5.5
COc1ccc(S(=O)(=O)Cc2nc3ccc(Br)cn3c2[N+](=O)[O-])cc1,> 92.5,> 100,> 50,,
c1ccn2ccnc2c1,> 100,> 100,> 50,,
Cc1ccc(S(=O)(=O)Cc2nc3ccc(I)cn3c2[N+](=O)[O-])cc1,34.8,> 50,39.2,>1.3,0.9
O=[N+]([O-])c1c(CCl)nc2ccc(Br)cn12,4.9,15.6,9.6,1.6,0.5
O=S(=O)(Cc1cn2cc(Br)ccc2n1)c1ccccc1,6.4,7.3,> 50,0.15,<0.1
CS(=O)(=O)Cc1nc2ccc(Br)cn2c1[N+](=O)[O-],> 100,> 100,> 50,,
O=[N+]([O-])c1c(CS(=O)(=O)c2ccc(F)cc2)nc2ccc(Br)cn12,> 92.8,> 100,> 50,,
Cc1ccccc1-c1ccc2nc(CS(=O)(=O)c3ccccc3)c([N+](=O)[O-])n2c1,5,> 9.4,> 10,,<0.5
ClCc1cn2cc(Br)ccc2n1,68.4,> 100,> 50,,<1.4
ClCc1cn2ccccc2n1,> 100,> 100,> 50,,
COc1cccc2c1C(=O)c1c(O)c3c(c(O)c1C2=O)C[C@@](O)(C(=O)CO)C[C@@H]3O[C@H]1C[C@H](N)[C@H](O)[C@H](C)O1 [DOXORUBICIN],0.02,,,,
Cc1ccc(S(=O)(=O)Cc2cn3cc(I)ccc3n2)cc1,25,> 12.5,> 50,,<0.5
O=[N+]([O-])c1c(CS(=O)(=O)c2ccccc2)nc2ccccn12,> 100,> 62.5,> 50,,
O=[N+]([O-])c1c(CS(=O)(=O)c2ccc(-c3ccccc3)cc2)nc2ccc(Br)cn12,54.4,> 100,> 50,,<1.1
